Assay results from publication PMC7043261 (Pharmacology Research & Perspectives, 2020).

How the values were obtained:
[1] = test system: CCI‐induced mechanical allodynia in rats; test: CCI‐induced neuropathic pain; type: in vivo; conditions: rat, 4 hours
Method in brief: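 Male Sprague‐Dawley rats. Under anesthesia, the left sciatic nerve was loosely tied with four ligatures at 1 mm intervals; in shams the right nerve was exposed but not ligated. On day 14 after surgery, the test compound (0.5% HPMC suspension) or pregabalin (saline) was given orally at 10 mL/kg 4 h before PWT. PWT was measured by von Frey up‐down method. n=8, mean ± SEM; Steel's or Wilcoxon test.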

[2] = test system: formalin‐induced pain responses in rats; test: Formalin test; type: in vivo; conditions: rat; for formalin‐induced pain responses, early phase: 0 to 10 minutes; for formalin‐induced pain responses, late phase: 10 to 45 minutes
Method in brief: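 Male Wistar rats received oral dosing 1 h before injection: test compound in 0.5% HPMC or pregabalin in saline, 10 mL/kg. Then 0.5% formalin (50 µL) was injected into the left hind‐paw plantar surface. Flinching, licking and biting time was scored manually over 45 min: early phase 0–10 min, late phase 10–45 min. n=6, mean ± SEM; Dunnett's or Student's t‐test.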

[3] = test system: motor coordination in rats; test: Motor coordination; type: in vivo; conditions: rat, p.o., cut‐off 200 s
Method in brief: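 Male Sprague‐Dawley rats were trained at 20 rpm on 2 consecutive days, up to five trials, until they walked ≥200 s. They were retrained in two sessions on test day; rats reaching the criterion once were used. Time on the rod (cut‐off 200 s) was recorded 1 h after the oral test compound or 2 h after pregabalin. n=10, mean ± SEM; Steel's test.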

[4] = test system: formalin‐induced pain responses in rats; conditions: ref 34 (Maione et al (2007)); cited from earlier work
[5] = test system: CFA‐induced mechanical allodynia in rats; test: CFA‐induced inflammatory pain; type: in vivo; conditions: rat, 1 and 4 hours after administration
Method in brief: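 Male Sprague‐Dawley rats received 50% CFA intraplantar (0.1 mL, right hind paw). PWT was measured 5 days later by von Frey up‐down method. The test compound (0.5% HPMC suspension) was dosed orally 1 h before PWT. Naproxen (0.5% methylcellulose) was dosed orally 4 h before PWT. Dosing volume 10 mL/kg. n=9, mean ± SEM; Steel's or Wilcoxon test.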

rat FAAH = molecular target: T1, rat FAAH (Rattus norvegicus, UniProt P97612); test: FAAH inhibition, rat brain microsomes, AAMCA fluorescence, IC50; type: biochemical
T1 sequence (P97612 1-579): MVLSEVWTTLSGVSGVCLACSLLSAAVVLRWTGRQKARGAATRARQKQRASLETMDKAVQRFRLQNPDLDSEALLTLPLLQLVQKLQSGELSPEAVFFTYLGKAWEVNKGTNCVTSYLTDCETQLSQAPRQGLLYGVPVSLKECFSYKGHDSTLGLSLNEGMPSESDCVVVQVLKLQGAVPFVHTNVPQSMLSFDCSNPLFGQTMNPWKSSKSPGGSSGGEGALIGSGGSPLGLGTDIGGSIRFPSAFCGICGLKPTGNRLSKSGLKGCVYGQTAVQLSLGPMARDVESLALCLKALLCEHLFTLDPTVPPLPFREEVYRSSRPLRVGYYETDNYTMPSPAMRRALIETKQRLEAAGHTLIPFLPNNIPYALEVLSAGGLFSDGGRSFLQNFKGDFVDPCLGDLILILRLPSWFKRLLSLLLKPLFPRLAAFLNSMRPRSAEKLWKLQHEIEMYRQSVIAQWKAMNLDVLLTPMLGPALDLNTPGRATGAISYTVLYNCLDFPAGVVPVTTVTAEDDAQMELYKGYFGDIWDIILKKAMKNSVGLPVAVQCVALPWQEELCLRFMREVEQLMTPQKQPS

5-HT2B (h) = 5-HT2B (h) (Homo sapiens, UniProt P41595); test: Cerep BioPrint profiling and follow-up IC50; type: binding
Sequence of 5-HT2B (h) (P41595 whole entry): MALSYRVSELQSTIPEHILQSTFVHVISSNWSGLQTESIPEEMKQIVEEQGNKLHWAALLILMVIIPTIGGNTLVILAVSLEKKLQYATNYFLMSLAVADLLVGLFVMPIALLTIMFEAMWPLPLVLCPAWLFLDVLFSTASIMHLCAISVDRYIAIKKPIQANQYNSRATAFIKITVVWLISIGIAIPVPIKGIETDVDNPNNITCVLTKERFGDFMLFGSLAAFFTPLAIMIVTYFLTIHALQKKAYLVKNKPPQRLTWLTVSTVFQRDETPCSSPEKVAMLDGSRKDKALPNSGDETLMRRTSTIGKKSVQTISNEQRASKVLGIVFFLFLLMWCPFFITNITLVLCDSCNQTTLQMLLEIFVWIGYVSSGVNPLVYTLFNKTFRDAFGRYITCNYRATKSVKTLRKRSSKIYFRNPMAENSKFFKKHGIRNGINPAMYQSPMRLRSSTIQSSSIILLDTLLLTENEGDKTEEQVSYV

catalepsy in rats = test: Catalepsy; type: in vivo; conditions: rat, cut‐off 90 s
[6] = Pharmacokinetic study in rats; type: in vivo; conditions: male, Sprague-Dawley, rat, plasma
Method in brief: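 Male Sprague‐Dawley rats. IV dose: 1 mg/kg in 40% dimethylacetamide/40% PEG400/20% water (1 mL/kg). Oral doses: 0.3, 1, 3 mg/kg as 0.5% HPMC suspension. Serial plasma was obtained by centrifugation (2,150g, 15 min, 4°C), extracted with ethyl acetate by supported‐liquid extraction, and reconstituted in 45% acetonitrile/55% 10 mmol/L ammonium acetate. Analysis by LC‐MS/MS; noncompartmental parameters.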

PAF (h) = PAF (h) (Homo sapiens, UniProt P25105); test: Cerep BioPrint profiling and follow-up IC50; type: binding
Sequence of PAF (h) (P25105 whole entry): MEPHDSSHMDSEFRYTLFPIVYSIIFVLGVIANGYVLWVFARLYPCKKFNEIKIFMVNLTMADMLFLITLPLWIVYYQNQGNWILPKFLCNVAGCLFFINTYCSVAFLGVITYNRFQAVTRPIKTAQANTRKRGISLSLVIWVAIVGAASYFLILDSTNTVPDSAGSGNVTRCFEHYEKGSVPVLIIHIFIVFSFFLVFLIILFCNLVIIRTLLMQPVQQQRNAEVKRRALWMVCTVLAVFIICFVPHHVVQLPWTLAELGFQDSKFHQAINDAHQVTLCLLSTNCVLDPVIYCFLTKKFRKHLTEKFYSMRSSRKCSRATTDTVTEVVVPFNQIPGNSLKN

human FAAH = molecular target: T2, human FAAH (Homo sapiens, UniProt O00519); test: FAAH inhibition, human microsomes; type: biochemical
T2 sequence (O00519 1-579): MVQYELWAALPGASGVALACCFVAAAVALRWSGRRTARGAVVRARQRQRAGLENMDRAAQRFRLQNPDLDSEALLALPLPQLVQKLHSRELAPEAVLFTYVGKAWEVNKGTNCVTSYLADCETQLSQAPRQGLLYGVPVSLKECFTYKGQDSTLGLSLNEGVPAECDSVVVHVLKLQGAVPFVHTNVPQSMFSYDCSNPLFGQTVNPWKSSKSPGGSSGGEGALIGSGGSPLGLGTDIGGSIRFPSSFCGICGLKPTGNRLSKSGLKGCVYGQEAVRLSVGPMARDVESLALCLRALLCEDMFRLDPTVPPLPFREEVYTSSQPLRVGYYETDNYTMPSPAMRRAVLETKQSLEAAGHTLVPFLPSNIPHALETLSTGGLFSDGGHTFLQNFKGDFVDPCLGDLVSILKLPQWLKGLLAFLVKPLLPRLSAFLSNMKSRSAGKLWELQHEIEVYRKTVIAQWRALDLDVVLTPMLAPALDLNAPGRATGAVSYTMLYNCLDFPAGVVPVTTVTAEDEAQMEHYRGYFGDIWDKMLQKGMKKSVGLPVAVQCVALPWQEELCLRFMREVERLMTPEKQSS

[7] = molecular target: T3, human monoacylglycerol lipase (MAGL) (Homo sapiens, UniProt Q99685); test: MAGL inhibitor screening assay kit; type: biochemical; conditions: 30 μmol/L
T3 sequence (Q99685 1-303): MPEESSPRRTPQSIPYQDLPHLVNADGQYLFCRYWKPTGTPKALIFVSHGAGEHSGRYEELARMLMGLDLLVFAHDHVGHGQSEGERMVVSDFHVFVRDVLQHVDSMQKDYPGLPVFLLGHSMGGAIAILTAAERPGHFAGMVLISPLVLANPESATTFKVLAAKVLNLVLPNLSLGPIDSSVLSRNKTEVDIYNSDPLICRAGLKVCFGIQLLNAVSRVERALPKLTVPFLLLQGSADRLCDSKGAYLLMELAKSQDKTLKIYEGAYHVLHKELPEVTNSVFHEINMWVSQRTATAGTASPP

[8] = test system: AEA concentrations in rat brain; test: AEA concentrations in rat brain; type: in vivo
[9] = test system: CFA‐induced mechanical allodynia in rats; conditions: cited from earlier work; for mechanical allodynia on CFA‐induced inflammatory pain: rats
motor coordination = conditions: ref 17 (Watabiki et al (2017)); cited from earlier work
catalepsy = conditions: ref 13 (Ahn et al (2011)); cited from earlier work
[10] = test system: partial sciatic nerve ligation‐induced mechanical allodynia; conditions: rats; cited from earlier work
[11] = test system: spinal nerve ligation‐induced mechanical allodynia; conditions: rats; single systemic administration; cited from earlier work
[12] = 30 mg/kg p.o. 1 hour before formalin

## CC(C)C[C@H](CN)CC(=O)O [Pregabalin, 3(S)‐(aminomethyl)‐5‐methylhexanoic acid, reference compound]
[1]; pregabalin 30 mg/kg p.o.
  mechanical allodynia (PWT), CCI‐induced neuropathic pain: significantly antagonized
[2]; [12]
  formalin‐induced pain responses, early phase: Neither PKM‐833 nor pregabalin changed
  formalin‐induced pain responses, late phase: significantly reduced
[3]; 10 mg/kg, 2 h
  Duration (s) on rotarod: 199 ± 1 s
[3]; 30 mg/kg, 2 h
  Duration (s) on rotarod: 167 ± 14 s

## CCCCC/C=C\C/C=C\C/C=C\C/C=C\CCCC(=O)NCCc1c[nH]c2ccc(O)cc12 [AA‐5‐HT, N‐arachidonoyl‐serotonin]
[4]
  formalin‐induced pain responses: significantly decreased formalin‐induced pain responses only in the late phase

## O=C(Nc1cccnn1)N1CCN([C@@H]2CCOc3cc(C(F)(F)F)ccc32)CC1 [PKM‐833, (R)‐N‐(pyridazin‐3‐yl)‐4‐(7‐(trifluoromethyl)chroman‐4‐yl)piperazine‐1‐carboxamide]
[5]; 0.3 to 3 mg/kg p.o.
  mechanical allodynia (PWT), CFA‐induced inflammatory pain: significantly suppressed
Rat FAAH
  IC50: 10 ± 3 nM
5-HT2B (h)
  IC50: 6400 nM
Catalepsy in rats; 10 mg/kg, p.o., 1 h
  Duration (s), catalepsy: 0.5 ± 0.1 s
Catalepsy in rats; 10 mg/kg, p.o., 4 h
  Duration (s), catalepsy: 3.7 ± 1.9 s
Catalepsy in rats; 30 mg/kg, p.o., 1 h
  Duration (s), catalepsy: 0.8 ± 0.2 s
Catalepsy in rats; 30 mg/kg, p.o., 4 h
  Duration (s), catalepsy: 1.0 ± 0.3 s
[1]; PKM‐833 30 mg/kg p.o. (3‐30 mg/kg tested)
  mechanical allodynia (PWT), CCI‐induced neuropathic pain: did not attenuate
[6]; iv, 1 mg/kg
  half-life: 5.8 h
[6]; po
  bioavailability: 41 to 91%
PAF (h)
  IC50: 2300 nM
Human FAAH
  IC50: 8.8 ± 3 nM
Human FAAH; FAAH versus 137 other molecular targets
  selectivity against other molecular targets: more than 200 fold
[7]
  inhibition of human MAGL: did not inhibit
[2]; 3 mg/kg p.o. 1 hour before formalin
  formalin‐induced pain responses, late phase: significantly reduced
[2]; 0.3‐3 mg/kg p.o. 1 hour before formalin
  formalin‐induced pain responses, early phase: Neither PKM‐833 nor pregabalin changed
[3]; 10 mg/kg, 1 h
  Duration (s) on rotarod: 200 ± 0 s
[3]; 30 mg/kg, 1 h
  Duration (s) on rotarod: 195 ± 6 s
[8]; 1 mg/kg p.o., 1 to 48 hours before decapitation
  AEA concentrations in rat brain, time course: significantly elevated for 8 hours but not at 24 and 48 hours
[8]; 0.3‐3 mg/kg p.o., 1 hour before decapitation
  AEA concentrations in rat brain, dose dependence: significant effects at doses of 1 and 3 mg/kg

## O=C(Nc1cccnc1)N1CCC(Cc2cccc(Oc3ccc(C(F)(F)F)cn3)c2)CC1 [PF‐3845, N‐3‐pyridinyl‐4‐[[3‐[[5‐(trifluoromethyl)‐2‐pyridinyl]oxy]phenyl]methyl]‐1‐piperidinecarboxamide]
[9]
  mechanical allodynia on CFA‐induced inflammatory pain: improved mechanical allodynia

## CS(=O)(=O)O.Cc1c(C(=O)c2cccc3ccccc23)c2cccc3c2n1[C@H](CN1CCOCC1)CO3 [WIN 55,212‐2, (R)‐(+)‐(2,3; dihydro‐5‐methyl‐3‐(4‐morpholinylmethyl)pyrrolo[1.2.3‐de]‐1,4‐benzoxazin‐6‐yl)‐1‐naphthalenylmethanone mesylate, reference compound]
Catalepsy in rats; 3 mg/kg, s.c., 1 h
  Duration (s), catalepsy: 13 ± 2 s
Catalepsy in rats; 3 mg/kg, s.c., 4 h
  Duration (s), catalepsy: 77 ± 7 s

## COc1ccc2cc([C@H](C)C(=O)O)ccc2c1 [Naproxen, (S)‐(+)‐6‐methoxy‐α‐methyl‐2‐naphthaleneacetic acid, reference compound]
[5]; 15 mg/kg p.o.
  mechanical allodynia (PWT), CFA‐induced inflammatory pain: significantly suppressed

## O=C(Nc1ccccc1)C1CCN(C(=O)Oc2cccnc2)CC1 [ASP8477, 3‐pyridyl 4‐(phenylcarbamoyl)piperidine‐1‐carboxylate]
Motor coordination
  effect on motor coordination: did not affect motor coordination up to 30 mg/kg

## O=C(Nc1cccnn1)N1CCC(=Cc2cccc(Oc3ccc(C(F)(F)F)cn3)c2)CC1 [PF‐04457845, N‐pyridazin‐3‐yl‐4‐(3‐{[5‐(trifluoromethyl)pyridin‐2‐yl]oxy}benzylidene)piperidine‐1‐carboxamide]
[9]
  mechanical allodynia on CFA‐induced inflammatory pain: improved mechanical allodynia
[9]; ref 13 (Ahn et al (2011))
  minimum effective dose in CFA‐induced inflammatory pain: 0.1 mg/kg
catalepsy
  effects on catalepsy: no effects on catalepsy up to 100‐fold higher dose

## NC(=O)c1cccc(-c2cccc(OC(=O)NC3CCCCC3)c2)c1 [URB597, (3'‐(aminocarbonyl)[1,1'‐biphenyl]‐3‐yl)‐cyclohexylcarbamate]
[10]
  partial sciatic nerve ligation‐induced mechanical allodynia: had no improvement
[11]
  spinal nerve ligation‐induced mechanical allodynia: improved
